Rows were chosen to be rich in hits. Some 12% of all compounds tested hit in one or more screens of this group.
CHOP inh: CHOP inhibition in unfolded protein response. CHO-K1 CHOP-promoter luciferase, tunicamycin-induced, 15-18 h. inhibition, % at 10 µM. 220,000 compounds, 3.8% hits;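 active = compounds that reduced the stress-induced luciferase reporter signal by more than about 70% of percent inhibition, limit read from the data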;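 note: 0% = tunicamycin plus vehicle and 100% = wells without tunicamycin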
Wee1 degr inh: human Wee1 degradation inhibition, primary screen; HeLa Luc-Wee1K328M stability, luciferase luminescence; 100% = proteasome inhibitor MG132 effect; reporter increase, % at 5 µM; 220,000 compounds, 1.2% hits;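 active = activation above the mean of all tested compounds plus 3 SD, set per screening run, cut at about 8.8% in these data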;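 note: cells exposed to compound for 20 h before luminescence read; 0% = DMSO alone and 100% = MG132 at 30 µM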
Rad51 HR inh: blocks human Rad51 in homologous recombination; Q06609; hRad51 DNA strand exchange, fluorescence dequenching; inhibition, % at 10 µM; 200,000 compounds, 0.085% hits; AID 1385;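 active = inhibition above 40% at the single screening dose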;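 note: 0% = DMSO control wells and 100% = blanks with heterologous ssDNA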
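Test system – preformed human Rad51 ssDNA filaments · Reagent – Donor/quencher-labelled 47-bp dsDNA substrate · Incubation – 37 °C 15-min filament assembly, 30-min compound preincubation, 15-min exchange · Signal – FRET fluorescence dequenching, excitation 485 nm, emission 520 nm · Read-out – percent inhibition from fluorescence, normalised to plate control and blank means · Benchmarks – plate control and blank wells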
Arbovirus inh: arbovirus infection inhibition | AID 1251 | 200,000 compounds, 0.37% hits | inhibition, % at 10 µM | arbovirus infection cell-based antiviral screen; in the data active = inhibition above about 30%
Lmaj promast: Leishmania major promastigote growth inhibition | Leishmania major promastigotes, resazurin fluorescence viability | inhibition, % at 10 µM | 200,000 compounds, 9% hits | AID 1063;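 note: promastigotes grown with compound for 44 hours at 28 °C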
PKD1 inh: blocks activity of human protein kinase D1. PKD1 kinase fluorescence polarization assay. inhibition, % (test concentration not listed). 200,000 compounds, 0.056% hits. Q15139
Target sequence (Q15139 whole entry, looked up): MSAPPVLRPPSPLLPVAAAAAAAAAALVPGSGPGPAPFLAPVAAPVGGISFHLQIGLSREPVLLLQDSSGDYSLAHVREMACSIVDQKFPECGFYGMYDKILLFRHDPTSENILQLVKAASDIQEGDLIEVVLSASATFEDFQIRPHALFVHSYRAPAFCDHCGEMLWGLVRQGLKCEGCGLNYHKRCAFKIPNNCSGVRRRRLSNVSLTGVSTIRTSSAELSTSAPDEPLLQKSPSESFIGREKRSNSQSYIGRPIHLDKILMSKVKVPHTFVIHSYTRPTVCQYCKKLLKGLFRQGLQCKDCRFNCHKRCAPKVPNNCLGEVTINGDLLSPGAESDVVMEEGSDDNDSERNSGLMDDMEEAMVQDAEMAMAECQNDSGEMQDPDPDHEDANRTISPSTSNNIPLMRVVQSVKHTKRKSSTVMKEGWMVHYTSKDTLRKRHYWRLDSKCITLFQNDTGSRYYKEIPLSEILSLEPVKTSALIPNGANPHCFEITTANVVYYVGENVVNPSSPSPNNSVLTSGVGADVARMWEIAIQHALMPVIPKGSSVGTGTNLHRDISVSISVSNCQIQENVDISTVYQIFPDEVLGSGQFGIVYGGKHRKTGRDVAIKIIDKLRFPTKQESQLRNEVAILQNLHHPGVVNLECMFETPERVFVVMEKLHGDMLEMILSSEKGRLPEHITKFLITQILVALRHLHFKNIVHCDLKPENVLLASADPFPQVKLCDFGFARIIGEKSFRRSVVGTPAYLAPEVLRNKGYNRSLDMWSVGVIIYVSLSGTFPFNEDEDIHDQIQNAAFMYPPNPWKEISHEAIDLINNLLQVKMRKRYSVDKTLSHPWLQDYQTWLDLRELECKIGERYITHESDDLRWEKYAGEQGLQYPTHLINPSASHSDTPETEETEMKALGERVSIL
Starred values were filed as active, the others as inactive; nt = not tested or not shown. Cut-off read from the data, not from the text of the source, unless noted: active = inhibition above about 50%; inactive = the rest.

SMILES	CHOP inh	Wee1 degr inh	Rad51 HR inh	Arbovirus inh	Lmaj promast	PKD1 inh
CC(C)CCN1CCN(Cc2ccoc2)CC1CCO (configuration not stated)	7	-1	nt	nt	nt	nt
Cc1cc(-c2nnc3n2N=C(c2ccccc2)CS3)n[nH]1	3	2	-1	nt	nt	nt
O=C(CSc1nnc(-c2ccc(S(=O)(=O)N3CCCC3)cc2)o1)NCc1ccccc1	9	2	-12	-8	99*	-12
Cc1cc(C(=O)O)ccc1-c1ccc(/C=C2\NC(=O)N(Cc3ccccc3Cl)C2=O)o1	73*	-1	1	14	-2	1
C(=N\Nc1nc(-c2ccccc2)cs1)/c1ccco1	6	2	-10	36*	3	4
COc1ccc(C(C)=O)cc1CSc1nnc(Nc2ccccc2)s1	50	-1	1	-5	38	-16
COCCCn1c(SCC(=O)Nc2ccc(C)cc2)nc2ccccc2c1=O	7	-3	6	-4	4	0
O=S(=O)(NCCSc1ccccc1)c1ccc(F)cc1	91*	1	3	4	-3	4
OC(COc1ccc(C2C=CCC2)cc1)CN1CCCCC1 (configuration not stated)	14	5	11	-22	97*	5
COc1ccc(-n2cc(-c3ccccc3)c3c(N4CCOCC4)ncnc32)cc1	81*	-3	-24	-16	23	4
CC(C)Nc1ccc(Cl)cc1[N+](=O)[O-]	-12	-5	-38	nt	nt	nt
CS(=O)(=O)N1CCC(Oc2ccccc2C(=O)NC(C2CC2)C2CC2)CC1	-16	-2	2	-2	1	-2
CCOC(=O)c1[nH]c(C=O)c(C(=O)OCC)c1C	-1	7	12	-2	88*	2
S=c1[nH]c(-c2ccc(Cl)cc2)cs1	-3	0	2	18	67*	6
COc1ccc(/C=N/Nc2ccccn2)cc1O	7	-2	nt	nt	nt	nt
CCOC(=O)N1CCC(N2CCCC(C(=O)c3cc(C)c(OC)c(C)c3)C2)CC1 (configuration not stated)	12	0	15	1	93*	2
O=C(Nc1cccc([N+](=O)[O-])c1)c1ccncc1	9	-2	8	-4	9	4
Cc1ccc(N/C(N)=N/c2nc(C)cc(C)n2)cc1	10	-3	21	-7	17	-4
S=C(NCc1cccnc1)NCc1cccnc1	-3	-2	-2	18	-5	-5
O=C(CSc1nnc(SCc2ccc(Cl)cc2)s1)N/N=C/c1ccccc1C(=O)O	-2	0	8	nt	nt	nt
O=c1c2c(nc3n1CCS3)c1cc(F)ccc1n2Cc1cc(=O)n2cc(Cl)ccc2n1	29	0	-9	nt	nt	nt
O=C(COc1c(CO)cc(Br)cc1CO)NC1CCCc2ccccc21 (configuration not stated)	14	0	12	3	-4	7
CC1=CC(C)(C)N(S(=O)(=O)c2ccc(C)cc2)c2ccccc21	nt	4	-1	4	100*	-14
COc1cc(OC)c(CN2CCN(c3ccc(F)cc3)CC2)cc1Br	29	-3	-4	-3	10	-8
COc1ccc(C(=O)Cn2c(C)nc([N+](=O)[O-])c2Br)cc1	-156	1	-1	nt	nt	nt
SMILES	CHOP inh	Wee1 degr inh	Rad51 HR inh	Arbovirus inh	Lmaj promast	PKD1 inh
COC(=O)CCC/C=C1/SCC(NC(=O)c2ccccc2)/C1=N/O (configuration not stated)	-2	-3	2	4	-9	-12
COc1cccc(NC(=O)C(=O)N/N=C/c2cc(C)n(-c3ccc(Cl)c(Cl)c3)c2C)c1	78*	0	-2	-20	-2	4
CNC(=S)Nc1cc(OC)c(NC(=O)c2ccco2)cc1OC	-22	9.9*	-43	-7	7	2
CCc1cccc(CC)c1-n1c(SCC(=O)N2CCc3ccccc3C2)nnc1-c1cccnc1	51	2	-37	5	99*	-6
CCc1nc(SCC(=O)c2ccccc2)c2c(=O)n(C)c(=O)n(C)c2n1	11	-1	nt	nt	nt	nt
COc1ccc(CN2CCOCCOCCN(Cc3ccc(OC)cc3)CCOCCOCC2)cc1	-8	2	17	nt	nt	nt
COc1cc(NC(=S)NCCCN2CCOCC2)cc(OC)c1	14	9.6*	3	2	3	9
Cc1cccc(C)c1OC(=O)C(c1ccccc1)c1ccccc1	27	1	-4	-2	89*	-7
Cc1cc(Br)ccc1SCC(=O)OCC(=O)NC(C)c1ccccc1 (configuration not stated)	27	2	10	5	-5	17
Cc1c(C#N)c(N=CN(C)C)c(C(=O)c2ccc(Br)cc2)n1-c1ccc(Cl)cc1	19	3	2	-7	100*	2
c1ccc(Cn2nnnc2C(c2cccs2)N2CCCCCC2)cc1 (configuration not stated)	61	-2	0	11	13	-11
CCOc1ccc(NC(=O)Nc2cc(C(C)C)ccc2C)cc1	93*	6	0	nt	nt	nt
Cc1nc2ccc(NC(=O)NC(=O)c3c(Cl)cccc3Cl)cc2o1	-19	10*	2	nt	nt	nt
Cc1cc(C)cc(Nc2nc3c(S(=O)(=O)c4ccccc4)nnn3c3ccccc23)c1	63	4	2	11	50	-17
CC/C(=N\N=C1\SC(C)C(=O)N1Cc1ccco1)c1ccccc1 (configuration not stated)	13	2	6	4	19	-9
CCOc1cccc(N2C(=O)CC(NNC(=O)c3ccc(Br)o3)C2=O)c1 (configuration not stated)	11	4	10	nt	nt	nt
Clc1ncc(CN2CCN(Cc3ccccc3)CC2)s1	1	-3	-1	5	27	-3
CCc1cccc2c(SC(C)C(=O)NCC3CCCO3)nc(-c3ccccc3)nc12 (configuration not stated)	48	0	-5	-4	19	10
CCOC(=O)N1CCC(N2C(=O)c3ccccc3C2Nc2ccc(S(=O)(=O)N(CC)CC)cc2)CC1 (configuration not stated)	-10	-1	nt	6	13	-3
Nc1nc(-c2ccccn2)nc(N)c1Cc1c(F)cccc1Cl	71*	2	6	-23	101*	-9
COC(=O)Nc1ccc(S(=O)(=O)N2CCCC(C(=O)NC3CCS(=O)(=O)C3)C2)cc1 (configuration not stated)	28	2	3	12	58*	10
CCCCCCCCCCCC(=O)NC(C(=O)OCC)C(O)c1cccc([N+](=O)[O-])c1 (configuration not stated)	92*	0	3	6	-6	-3
O=C(COC(=O)/C=C/c1ccc(Cl)cc1)NCCC1=CCCCC1	78*	0	7	6	40	-7
CN(CC/C=C1/c2ccccc2CSc2ccccc21)CCCO	1	-2	nt	-19	56*	-14
Cc1c(CN(C)C(=O)/C=C/c2ccc([N+](=O)[O-])cc2)cnn1C	16	8.9*	-1	1	-1	-4

Assay outcomes (PubChem BioAssay)
